Reference: PubChem BioAssay
The source made the active and inactive calls.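 The calls were made as follows, unless noted: active = viability at or under a set limit in both replicates, limit being median viability minus 3 SD (cut at about 48% in these data, passing the limit was not always enough); inconclusive = at or under the limit in just one replicate; inactive = at or above the limit in both replicates.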

Experiments:
[1] = reducers of endogenous Her2 protein level, primary screen, SKBR3 breast tumor cells, AlphaScreen, ATP viability (AID 461;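 active = Her2 level under about 52% in both replicate screens, with viability over 70% of control, limit read from the data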;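 as to Her2 level: lower value means less Her2 protein in the cells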;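 as to viability: percent of carrier control wells set as 100% viability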); conditions: 18-24 h, measured here: SKBR3 viability, ATP luminescence, at 10 µM
[2] = biological target: Receptor tyrosine-protein kinase erbB-2 (Homo sapiens) (UniProt P04626); assay: as above; conditions: 18-24 h, at 10 µM, stronger effect = lower value
[3] = SK-BR-3 cell growth inhibitors, pilot screen, 24 h, human (AID 572;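 active = viability at or below 10% of carrier control in both of two separate runs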;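 also: compound exposure lasted between 18 and 24 h rather than exactly 24 h; 100% = carrier-treated control wells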); conditions: SK-BR-3 viability, CellTiter-Glo luminescence, at 10 µM, stronger effect = lower value
[4] = HUVEC growth inhibition – cell-based, human, primary screen (AID 575;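 active = viability at or below 30% in both replicate assays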;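 also: 100% = median of untreated cell wells with 0.1% DMSO on each plate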); conditions: HUVEC proliferation, CellTiter-Glo luminescence, 72 h; at 10 µM; stronger effect = lower value
Summary of the method: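 Test system: primary human umbilical vein endothelial cells. Quantity: 1250 cells/well. Compound: single 10 µM dose, 0.1% DMSO, from 5x medium stock. Timing: 72 h treatment at 37 °C. Detection: ATP-based CellTiter-Glo luminescent read. Benchmarks: vehicle and MePR control wells. Format: 384-well plates coated with collagen.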

[5] = growth inhibitors of H69AR lung tumor, primary screen, human, duplicate replicates (AID 580); conditions: H69AR lung tumor cells viability, ATP luminescence, 72 h; at 10 µM; stronger effect = lower value;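 also: 100% = mean luminescence of untreated wells and 0% = no signal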
[6] = reversal of MRP1-mediated doxorubicin resistance, pilot screen, H69AR cells, doxorubicin co-treatment (AID 601;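 active = viability loss from added drug above about 55%, and viability with drug at most 40%, in both replicates, limit read from the data, passing the limit was not always enough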); conditions: CellTiter-Glo, 72 h, at 10 µM; for differential viability (reversal): stronger effect = higher value
[7] = 384-well plate pilot, post-Golgi transport modulator project, inhibition of yeast transport mutant growth (AID 636; in the data active = inhibition above about 31%); conditions: absorbance 615 nm, about 18 h, stronger effect = higher value
[8] = growth suppression of yeast trafficking mutant, preliminary HTS, modulators of trafficking downstream of Golgi apparatus project, 1536-format plate, OD 615 nm (AID 637; in the data active = inhibition above about 30%); conditions: yeast transport mutant growth, absorbance 615 nm, 18 h; stronger effect = higher value
[9] = H69AR cells + 2 uM doxorubicin, measured here: viability with 2 uM doxorubicin, stronger effect = lower value
[10] = H69AR cells, compound alone cytotoxicity

Sequence of Receptor tyrosine-protein kinase erbB-2 (Homo sapiens) (P04626 whole entry, looked up): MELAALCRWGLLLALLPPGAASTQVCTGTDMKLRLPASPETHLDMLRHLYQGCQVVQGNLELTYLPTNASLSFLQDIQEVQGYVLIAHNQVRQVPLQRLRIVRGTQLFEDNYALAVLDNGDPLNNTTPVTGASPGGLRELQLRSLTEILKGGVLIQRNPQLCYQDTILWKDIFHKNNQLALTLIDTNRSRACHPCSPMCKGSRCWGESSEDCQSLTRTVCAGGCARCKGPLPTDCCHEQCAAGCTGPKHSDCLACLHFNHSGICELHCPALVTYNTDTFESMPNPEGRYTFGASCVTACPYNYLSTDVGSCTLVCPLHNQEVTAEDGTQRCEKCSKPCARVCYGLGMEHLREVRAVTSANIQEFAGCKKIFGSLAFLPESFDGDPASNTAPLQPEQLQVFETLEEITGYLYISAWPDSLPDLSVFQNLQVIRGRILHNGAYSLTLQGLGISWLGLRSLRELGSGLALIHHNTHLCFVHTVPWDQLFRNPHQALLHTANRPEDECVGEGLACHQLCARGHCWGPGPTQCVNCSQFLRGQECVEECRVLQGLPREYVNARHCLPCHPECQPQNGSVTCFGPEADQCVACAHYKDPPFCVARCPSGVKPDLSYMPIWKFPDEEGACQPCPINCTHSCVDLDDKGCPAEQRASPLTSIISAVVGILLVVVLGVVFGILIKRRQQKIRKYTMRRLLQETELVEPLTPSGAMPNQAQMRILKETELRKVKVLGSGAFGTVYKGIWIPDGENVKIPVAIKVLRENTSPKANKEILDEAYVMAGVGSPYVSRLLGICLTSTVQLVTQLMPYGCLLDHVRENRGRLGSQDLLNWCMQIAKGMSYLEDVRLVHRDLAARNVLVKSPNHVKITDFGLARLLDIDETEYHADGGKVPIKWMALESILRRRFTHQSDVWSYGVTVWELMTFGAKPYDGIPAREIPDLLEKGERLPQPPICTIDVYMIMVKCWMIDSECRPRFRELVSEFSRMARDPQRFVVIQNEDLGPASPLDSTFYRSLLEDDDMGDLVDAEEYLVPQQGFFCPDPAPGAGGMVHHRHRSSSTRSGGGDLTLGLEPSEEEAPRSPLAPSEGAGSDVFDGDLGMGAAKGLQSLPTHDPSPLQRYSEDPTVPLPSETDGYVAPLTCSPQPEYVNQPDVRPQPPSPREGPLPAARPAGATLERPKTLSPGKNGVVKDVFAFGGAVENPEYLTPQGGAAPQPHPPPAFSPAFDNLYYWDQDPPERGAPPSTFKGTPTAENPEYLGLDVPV

Structure (SMILES)	viability [1] [%]	Her2 level [2]	viability [3]	viability [4]	viability [5]	differential viability (reversal) ([6]; H69AR cells + 2 uM doxorubicin)	viability [6, 9] [%]	viability [6, 10] [%]	inhibition [7]	inhibition [8]
COC(=O)Nc1ccc(C)cc1NC(=O)OC	86.5	102% (inactive)	86.5% (inactive)	96.4% (inactive)	107% (inactive)	7.78% (inactive)	99.5	107	0.67% (inactive)	-6.61% (inactive)
Cc1cccc(C(OC(=O)c2ccco2)C(=O)NCc2ccccc2)n1 (stereo not given)	102	90% (inactive)	102% (inactive)	86.6% (inactive)	96.1% (inactive)	7.79% (inactive)	88.3	96.1	-2.03% (inactive)	-1.64% (inactive)
Cc1ccc(C(=O)NC2CC3CCCC(C2)N3C(=O)NC2CCCCC2)cc1 (stereo not given)	92	109% (inactive)	92% (inactive)	111% (inactive)	98.5% (inactive)	7.93% (inactive)	90.6	98.5	-5.73% (inactive)	-2.1% (inactive)
Cc1cccc(C)c1NC(=O)CS(=O)CC(=O)NC1CCCc2ccccc21 (stereo not given)	96.5	82.5% (inactive)	96.5% (inactive)	103% (inactive)	88.7% (inactive)	-3.62% (inactive)	92.3	88.7	-6.8% (inactive)	-4.59% (inactive)
CCCCc1n[nH]c2c1C(=O)CC(C)(C)C2	73.5	90.5% (inactive)	73.5% (inactive)	102% (inactive)	96.9% (inactive)	13.4% (inactive)	83.5	96.9	-3.78% (inactive)	0% (inactive)
O=C(Nc1ccc(Cl)cc1C(=O)Nc1ccncc1)c1ccco1	121	48.5% (active)	121% (inactive)	70.1% (inactive)	41.3% (active)	-19.2% (inactive)	60.5	41.3	-1.84% (inactive)	-1.59% (inactive)
Cc1nc2sc(C(c3cccc(F)c3)N3CCCCC3)c(O)n2n1 (stereo not given)	109	80% (inactive)	109% (inactive)	95.1% (inactive)	99.5% (inactive)	10.9% (inactive)	88.6	99.5	-4.79% (inactive)	-4.92% (inactive)
COCCCNC(=O)CCc1nc(-c2ccccc2Cl)no1	102	95% (inactive)	102% (inactive)	103% (inactive)	93.3% (inactive)	-0.855% (inactive)	94.1	93.3	0.39% (inactive)	6.39% (inactive)
CCn1c(=O)cc(SCC(=O)NCC2CCCO2)c2ccccc21 (stereo not given)	89	87% (inactive)	89% (inactive)	88.7% (inactive)	87% (inactive)	8.63% (inactive)	78.4	87	-3.03% (inactive)	-7.27% (inactive)
CSCC[C@@H](Nc1nc(-c2ccccc2)nc2c1oc1ccccc12)C(=O)O	91	75% (inactive)	91% (inactive)	84.2% (inactive)	93.8% (inactive)	-1.28% (inactive)	95.1	93.8	-7.43% (inactive)	-0.82% (inactive)
Cc1cc(Nc2ccc(N3CCC(C)CC3)cc2)n2ncnc2n1	100	110% (inactive)	100% (inactive)	101% (inactive)	77.6% (inactive)	-1.35% (inactive)	79	77.6	5.62% (inactive)	3.02% (inactive)
Cc1nc2ccc(S(=O)(=O)NCC(=O)O)cc2s1	102	100% (inactive)	102% (inactive)	110% (inactive)	107% (inactive)	5.9% (inactive)	101	107	-1.84% (inactive)	-6.19% (inactive)
CC1CCCCC1NC(=O)C1CCN(C(=O)NC2CCCCC2)CC1 (stereo not given)	94.5	108% (inactive)	94.5% (inactive)	90.8% (inactive)	102% (inactive)	6.41% (inactive)	95.3	102	-0.78% (inactive)	0.17% (inactive)
O=C(O)CN(c1ccccc1)C1SC(=O)NC1=O (stereo not given)	85.5	87.5% (inactive)	85.5% (inactive)	98.5% (inactive)	86.8% (inactive)	3.04% (inactive)	83.8	86.8	-4.93% (inactive)	2.79% (inactive)
COc1cc2c(cc1NC(=O)CN1CCN(S(=O)(=O)c3ccc(F)cc3)CC1)oc1ccccc12	93.5	105% (inactive)	93.5% (inactive)	66.4% (inactive)	95.7% (inactive)	1.29% (inactive)	94.4	95.7	-2.37% (inactive)	3.33% (inactive)
CCCn1c(SCC(=O)N2CCc3ccccc3C2)nc2c1c(=O)n(C)c(=O)n2C	78.5	128% (inactive)	78.5% (inactive)	91.2% (inactive)	84.9% (inactive)	2.96% (inactive)	81.9	84.9	0.26% (inactive)	9% (inactive)

Structure (SMILES)	viability [1] [%]	Her2 level [2]	viability [3]	viability [4]	viability [5]	differential viability (reversal) ([6]; H69AR cells + 2 uM doxorubicin)	viability [6, 9] [%]	viability [6, 10] [%]	inhibition [7]	inhibition [8]
CCC(Sc1ncccc1C(=O)O)C(=O)N1CCCC1 (stereo not given)	92	93.5% (inactive)	92% (inactive)	95.5% (inactive)	101% (inactive)	14% (inactive)	87.2	101	2.47% (inactive)	-5.9% (inactive)
CCCc1cc(=O)n2[nH]c(-c3ccc(Br)cc3)cc2n1	90.5	71.5% (inactive)	90.5% (inactive)	56.2% (inactive)	73.1% (inactive)	-15.6% (inactive)	88.7	73.1	-2.76% (inactive)	-1.9% (inactive)
CCOC(=O)C(C)n1cnc2c(nnn2Cc2ccc(C)cc2)c1=O (stereo not given)	116	95.5% (inactive)	116% (inactive)	104% (inactive)	91.9% (inactive)	3.18% (inactive)	88.7	91.9	-9.73% (inactive)	1.9% (inactive)
Cc1ccc(S(=O)(=O)NCCNC(=O)c2ccccc2)cc1	99	82% (inactive)	99% (inactive)	105% (inactive)	99.2% (inactive)	19.7% (inactive)	79.5	99.2	-8.92% (inactive)	-0.83% (inactive)
COc1ccc(NC(=O)Cn2nnc(-c3ccccc3N)n2)cc1OC	106	108% (inactive)	106% (inactive)	94.4% (inactive)	97.8% (inactive)	4.44% (inactive)	93.3	97.8	-5.07% (inactive)	10% (inactive)
COc1cccc(N2C(=O)C(O)=C(C(C)=O)C2c2ccc(OC)c(OC)c2)c1 (stereo not given)	94.5	94% (inactive)	94.5% (inactive)	109% (inactive)	100% (inactive)	7.03% (inactive)	93	100	0.26% (inactive)	4.75% (inactive)
O=C(CN1CCOCC1)N1CCCc2c1c(=O)oc1ccc(OCc3ccccc3)cc21	82	99.5% (inactive)	82% (inactive)	94.8% (inactive)	77.2% (inactive)	4.61% (inactive)	72.6	77.2	-5.07% (inactive)	-4.1% (inactive)
COCCCN1C(=O)C(O)=C(C(=O)c2ccco2)C1c1ccc(Br)cc1 (stereo not given)	102	89.5% (inactive)	102% (inactive)	99.5% (inactive)	97.6% (inactive)	10.2% (inactive)	87.4	97.6	-6.13% (inactive)	0.81% (inactive)
Cc1ccc2[nH]c3c(N4CCOCC4)ncnc3c2c1	116	95% (inactive)	116% (inactive)	76.3% (inactive)	85.5% (inactive)	-15.7% (inactive)	101	85.5	-3.68% (inactive)	8.2% (inactive)
N#Cc1c(/N=C/c2cccs2)sc2c1CCCCC2	98.5	88.5% (inactive)	98.5% (inactive)	66.5% (inactive)	90.3% (inactive)	16.3% (inactive)	73.9	90.3	-5.33% (inactive)	5.74% (inactive)
COc1ccc(S(=O)(=O)N(C)CC(=O)N2CCCCC2)cc1Cl	80	106% (inactive)	80% (inactive)	96.6% (inactive)	93.5% (inactive)	6.07% (inactive)	87.4	93.5	-5.41% (inactive)	1.8% (inactive)
Cc1csc(NC(=O)CCCSc2nc3ccccc3s2)n1	100	71% (inactive)	100% (inactive)	62.9% (inactive)	96% (inactive)	0.115% (inactive)	95.9	96	-5.87% (inactive)	5.57% (inactive)
N#CC1=C(N)S[C@H](C(=O)C23CC4CC(CC(C4)C2)C3)[C@H]1c1ccncc1	81	79% (inactive)	81% (inactive)	41% (inactive)	93.7% (inactive)	47.6% (inactive)	46.1	93.7	-2.8% (inactive)	4.84% (inactive)
O=S(=O)(c1ccc(S(=O)(=O)N2CCN3CCCC3C2)cc1)N1CCCC1 (stereo not given)	80.5	90.5% (inactive)	80.5% (inactive)	104% (inactive)	98.9% (inactive)	16.1% (inactive)	82.8	98.9	-0.77% (inactive)	0.17% (inactive)
Cc1ccc2nc(SCC(=O)NCc3ccco3)c(C#N)cc2c1	90.5	88.5% (inactive)	90.5% (inactive)	82.3% (inactive)	62.2% (inactive)	-7.5% (inactive)	69.7	62.2	-4.74% (inactive)	-3.27% (inactive)
CC(C)c1cc(C(=O)NCc2ccco2)no1	101	99.5% (inactive)	101% (inactive)	84.3% (inactive)	80.4% (inactive)	5.93% (inactive)	74.5	80.4	0.13% (inactive)	-2.83% (inactive)
